Reference: ChEMBL document CHEMBL1125800, “Design of potent linear PAF antagonists” (J Med Chem, 1991)

Legend:
Assay type in all cases: functional
Oryctolagus cuniculus = organism: Oryctolagus cuniculus; experiment: In vitro inhibition of platelet aggregation (rabbit) induced by PAF
How it was run: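 Aggregation of platelet-rich plasma, obtained by spinning blood at 250 g for 10 min at 4 °C. The PRP was diluted with platelet-poor plasma (3000 g, 10 min) to […]. Aggregation was triggered with C18-PAF at 1.5 × 10⁻⁸ M and read on an aggregometer. IC50 was taken by linear regression from one curve of ≥4 concentrations, each the mean of 1–3 experiments.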

Rattus norvegicus [1] = experiment: In vivo inhibition of PAF induced hypotension in rats after intravenous administration.; details: read-out: ID50 (the source's name)
How it was run: (§1)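 Male Sprague-Dawley rats (180–220 g) were anesthetized with pentobarbital (50 mg/kg ip), with carotid blood pressure recorded. Compound was given iv in saline (1 mL/kg) via a femoral vein 3 min before PAF (0.5 µg/kg iv). Controls received vehicle. Percent inhibition of hypotension versus controls gave ID50 by linear regression over ≥4 doses, each the mean of ≥2 experiments.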

Rattus norvegicus [2] = experiment: In vivo inhibition of PAF induced hypotension in rats after intravenous administration; details: read-out: ID50 (the source's name); how it was run: as §1

Row | IC50 (Oryctolagus cuniculus; Oryctolagus cuniculus) [nM] | SMILES | ED50 (Rattus norvegicus [1]) [mg/kg] | ED50 (Rattus norvegicus [2]) [mg/kg] | IC50 (Oryctolagus cuniculus) [nM]
1 | 1300 | CC[n+]1ccccc1CN(C(C)=O)C(=O)OCCOCCOC(=O)NCCCc1ccccc1 |  |  | 
2 | 12 | CCCCCCCCCCCCCCCNC(=O)OCCOCCOCCOC(=O)N(Cc1cccc[n+]1CC)C(C)=O.[I-] | 0.028 |  | 
3 | 18 | CCCCCCCCCCCCCCCCCNC(=O)OCCSCCOC(=O)N(Cc1cccc[n+]1CC)C(=O)OCC.[I-] | 0.028 |  | 
4 | 5.1 | CCCCCCCCCCCCCCCCOCCSCCOC(=O)N(Cc1cccc[n+]1CC)C(C)=O |  |  | 
5 | 23 | CCCCCCCCCCCCCCCCCCNC(=O)OCCCOC(=O)N(Cc1cccc[n+]1CC)C(C)=O.[I-] | 0.02 |  | 
6 | 26 | CCCCCCCCCCCCCCCNC(=O)OCC1OCC(COC(=O)N(Cc2cccc[n+]2CC)C(C)=O)O1.[I-] (centres undefined) | 0.11 |  | 
7 | 8.4 | CCCCCCCCCCCCCCCNC(=O)OCCSCCOC(=O)N(Cc1cccc[n+]1CC)C(C)=O.[I-] | 0.04 |  | 
8 | 870 | CCCCCCCCCCCCCCCCCCOC(=O)N(Cc1cccc[n+]1CC)C(C)=O.[I-] | 0.17 |  | 
9 | 72 | CCCCCCCCCCCCCCCNC(=O)OCC1CCC(COC(=O)N(Cc2cccc[n+]2CC)C(C)=O)O1.[I-] (centres undefined) | 0.098 |  | 
10 | 8700 | CCCCCCCCCCCCCCCCCNC(=O)OCCSCCOC(=O)N(Cc1cccc[n+]1CC)C(=O)CCCCCCCCCCCCCCC.[I-] | > 5 |  | 
11 | 22 | CCCCCCCCCCCCCCCNC(=O)OCCOCCOC(=O)N(Cc1cccc[n+]1CC)C(C)=O |  |  | 
12 | 1400 | CCCCCCCCCCCCCCCCCCCCCCOC(=O)N(Cc1cccc[n+]1CC)C(C)=O.[I-] | 0.53 |  | 
13 | 2000 | CC[n+]1ccccc1CN(C(C)=O)C(=O)OCCOCCOC(=O)NCC1CCCCC1 |  |  | 
14 | 15 | CCCCCCCCCCCCCCCCCCOCCSCCOC(=O)N(Cc1cccc[n+]1CC)C(C)=O |  |  | 
15 | 17 | CCCCCCCCCCCCCCCCCNC(=O)OCCOCCOC(=O)N(Cc1cccc[n+]1CC)C(C)=O |  |  | 
16 | 14 | CCCCCCCCCCCCCCCCNC(=O)OCCSCCOC(=O)N(Cc1cccc[n+]1CC)C(C)=O.[I-] | 0.01 |  | 
17 | 7.5 | CCCCCCCCCCCCCCCNC(=O)OCC1COC(COC(=O)N(Cc2cccc[n+]2CC)C(C)=O)O1.[I-] (centres undefined) | 0.085 |  | 
18 | 23 | CCCCCCCCCCCCCCCNC(=O)OCCOCCOC(=O)N(Cc1cccc[n+]1CC)C(=O)OCC |  |  | 
19 | 18 | CCCCCCCCCCCCCCCCCCNC(=O)OCCOCCOC(=O)N(Cc1cccc[n+]1CC)C(C)=O.[I-] | 0.019 |  | 
20 | 27 | CCCCCCCCCCCCCCCCCNC(=O)OCC[S+]([O-])CCOC(=O)N(Cc1cccc[n+]1CC)C(C)=O.[I-] (centres undefined) | 0.025 |  | 

Row | IC50 (Oryctolagus cuniculus; Oryctolagus cuniculus) [nM] | SMILES | ED50 (Rattus norvegicus [1]) [mg/kg] | ED50 (Rattus norvegicus [2]) [mg/kg] | IC50 (Oryctolagus cuniculus) [nM]
21 | 12 | CCCCCCCCCCCCCCCCCCNC(=O)OCC(COC(=O)N(Cc1cccc[n+]1CC)C(C)=O)OC.[Cl-] (centres undefined) [CV-6209] |  | 0.0078 | 
22 | 230 | CCCCCCCCCCCCCCCNC(=O)OCCOCCOC(=O)N(Cc1cccc[n+]1CCC)C(C)=O |  |  | 
23 |  | CCCCCCCCCCCCCCCCCNC(=O)OCCSCCOC(=O)N(Cc1cccc[n+]1CC)C(C)=O [listing 1 of 3 here] |  |  | 5.6
24 | 12000 | CCCCCCCCCCCCCCCNC(=O)OCCOCCOC(=O)CCCCC[n+]1ccsc1.Cc1ccc(S(=O)(=O)[O-])cc1 | > 5 |  | 
25 | 55 | CCCCCCCCCCCCCCCCCNC(=O)OCCOCCOC(=O)N(Cc1cccc[n+]1C)C(C)=O |  |  | 
26 | 22 | CCCCCCCCCCCCCCCCCCOCCOCCOC(=O)N(Cc1cccc[n+]1CC)C(C)=O.[I-] | 0.024 |  | 
27 | 150 | CCCCCCCCCCCCCCCCCNC(=O)OCCSCCOC(=O)N(Cc1cccc[n+]1CC)C(=O)C(C)(C)C.[I-] | 0.33 |  | 
28 | 160 | CCCCCCCCCCCCCCCCCCCCOC(=O)N(Cc1cccc[n+]1CC)C(C)=O.[I-] | 0.33 |  | 
29 | 9.1 | CCCCCCCCCCCCCCCCCNC(=O)OCCSCCOC(=O)N(Cc1cccc[n+]1CC)C(=O)c1ccccc1OC.[I-] | 0.019 |  | 
30 | 24000 | CCOC(=O)N(Cc1cccc[n+]1CC)C(C)=O.[I-] | > 5 |  | 
31 | 11 | CCCCCCCCCCCCCCCCCNC(=O)OCCS(=O)(=O)CCOC(=O)N(Cc1cccc[n+]1CC)C(C)=O.[I-] | 0.019 |  | 
32 | 5.9 | CCCCCCCCCCCCCCCCCCNC(=O)OCCSCCOC(=O)N(Cc1cccc[n+]1CC)C(C)=O.[I-] | 0.015 |  | 
33 | 24 | CCCCCCCCCCCCCCCNC(=O)OCCCCCOC(=O)N(Cc1cccc[n+]1CC)C(C)=O |  |  | 
34 |  | CCCCCCCCCCCCCCCCCCNC(=O)OCC(COC(=O)N(Cc1cccc[n+]1CC)C(C)=O)OC.[I-] (centres undefined) | 0.011 |  | 11
35 | 1700 | CC[n+]1ccccc1CN(C(C)=O)C(=O)OCCOCCOC(=O)C(C)(C)C.[I-] | > 5 |  | 
36 | 8.8 | CCCCCCCCCCCCCCCCCNC(=O)OCCOCCOC(=O)N(Cc1cccc[n+]1CC)C(=O)OCC |  |  | 
37 |  | CCCCCCCCCCCCCCCCCNC(=O)OCCSCCOC(=O)N(Cc1cccc[n+]1CC)C(C)=O [listing 2 of 3 here] |  |  | 12
38 |  | CCCCCCCCCCCCCCCCCNC(=O)OCCSCCOC(=O)N(Cc1cccc[n+]1CC)C(C)=O [listing 3 of 3 here] |  |  | 8.6
39 | 190 | CCSCCOC(=O)N(Cc1cccc[n+]1CC)C(C)=O.[I-] | 0.37 |  | 
